The target of series [1] is T1, I-kappa-B kinase (Rattus norvegicus) (UniProt Q9QY78+G3V926+Q6TMG5). Put plainly: Inhibition of IKK in Sprague-Dawley rat calvarial osteoblasts assessed as reduction in TNFalpha-induced NFkB signaling by measuring ratio of cytosolic p65 level to beta-actin level at 10 nM after 24 hrs by Western blot analysis (reference value: 0.99). The note with it: Calvarial osteoblast. It counts as cell-based.

Series [2] concerns the target T1, I-kappa-B kinase (Rattus norvegicus). Kind of series: Inhibition of IKK in Sprague-Dawley rat calvarial osteoblasts assessed as reduction in TNFalpha-induced beta-catenin degradation by measuring ratio of beta-catenin level to beta-actin level at 10 nM after 24 hrs by Western blot analysis (reference value: 0.32). The note with it: Calvarial osteoblast. Format: cell-based. The method in brief:
(§1)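 Primary osteoblasts from pooled calvaria of 1-2 day SD rat pups (sequential dispase/collagenase digestion) were grown to 60-70% confluence. They were treated with 17β-estradiol 10 nM in the presence of TNFα 10 ng·ml⁻¹ for 24 h. Whole-cell lysates were immunoblotted, and bands were detected by ECL. Densitometry was normalised to β-actin.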

Series [3] shares this target. Put plainly: Inhibition of IKK in Sprague-Dawley rat calvarial osteoblasts assessed as reduction in TNFalpha-induced NFkB signaling by measuring ratio of nuclear p65 level to beta-actin level at 10 nM after 24 hrs by Western blot analysis (reference value: 2.97). Format: cell-based. The conditions noted are these: Calvarial osteoblast.
Series [4] has the same target. Put plainly: Inhibition of IKK in Sprague-Dawley rat calvarial osteoblasts assessed as reduction in TNFalpha-induced IkBalpha phosphorylation by measuring ratio of phosphorylated IkBalpha level to beta-actin level at 10 nM after 24 hrs by Western blot analysis (reference value: 2.32). The note with it: Calvarial osteoblast. Format: cell-based. In outline:
as §1

Series [5] shares this target. Kind of series: Inhibition of IKK in TNFalpha-simulated Sprague-Dawley rat calvarial osteoblasts assessed as ratio of IkBalpha level to beta-actin level at 10 nM after 24 hrs by Western blot analysis (reference value: 0.78). The conditions noted are these: Calvarial osteoblast. Format: cell-based. The method in brief:
as §1

For series [6] the target is unchanged. Kind of series: Inhibition of IKK in TNFalpha-simulated Sprague-Dawley rat calvarial osteoblasts assessed as ratio of Bcl2 level to beta-actin level at 10 nM after 24 hrs by Western blot analysis (reference value: […]). The conditions noted are these: Calvarial osteoblast. Format: cell-based.
For series [7] the target is unchanged. Kind of series: Inhibition of IKK in TNFalpha-simulated Sprague-Dawley rat calvarial osteoblasts assessed as ratio of Bcl-xL level to beta-actin level at 10 nM after 24 hrs by Western blot analysis (reference value: 0.69). It counts as cell-based. The note with it: Calvarial osteoblast. The method in brief: as §1
Series [8] shares this target. Put plainly: Inhibition of IKK in TNFalpha-simulated Sprague-Dawley rat calvarial osteoblasts assessed as ratio of Bax level to beta-actin level at 10 nM after 24 hrs by Western blot analysis (reference value: 1.25). It counts as cell-based. The note with it: Calvarial osteoblast. The method in brief: as §1
The target is the same in series [9]. Kind of series: Inhibition of IKK in Sprague-Dawley rat calvarial osteoblasts assessed as reduction in TNFalpha-induced NFkB nuclear translocation at 10 nM after 24 hrs by immunofluorescence assay. It counts as cell-based. The conditions noted are these: Calvarial osteoblast. In outline:
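Primary rat osteoblasts on chamber slides given TNFα (10 ng·ml⁻¹) for 24 h, with or without treatment. Then 4% PFA fixation, 0.1% Triton X-100, anti-NF-κB overnight, and Cy3 anti-rabbit secondary. Fluorescence imaged at excitation 552 nm, emission 570 nm.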

Series [10] relates to Rattus norvegicus. Put plainly: Antiosteoporotic activity in Sprague-Dawley rat model of OVX-induced bone loss assessed as protection against microarchitectural deterioration by measuring ratio of bone volume/[…] at 100 ug/kg, sc administered 5 days/week for 12 weeks by microcomputed tomographic analysis (reference value: 4.68 +/- 0.58%). Format: functional.

For series [11], the system named is Rattus norvegicus. Put plainly: Antiosteoporotic activity in Sprague-Dawley rat model of OVX-induced bone loss assessed as protection against microarchitectural deterioration by measuring trabecular number at 100 ug/kg, sc administered 5 days/week for 12 weeks by microcomputed tomographic analysis (reference value: 0.56 +/- 0.06 /millimeter). It counts as functional. The method in brief: (§2)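 Adult female Sprague-Dawley rats were ovariectomized and left 12 weeks to become osteopenic. They then received 12 weeks of once-daily oral gavage (1% gum acacia vehicle) or subcutaneous estradiol, five days a week. Femurs were collected at sacrifice and scanned by micro-CT for BMD and trabecular microarchitecture. Ten rats per group; mean ± SEM.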

The subject of series [12] is Rattus norvegicus. Put plainly: Antiosteoporotic activity in Sprague-Dawley rat model of OVX-induced bone loss assessed as protection against microarchitectural deterioration by measuring trabecular separation at 100 ug/kg, sc administered 5 days/week for 12 weeks by microcomputed tomographic analysis (reference value: 1.31 +/- 0.06 millimeter). Format: functional. The method in brief: as §2

In series [13] the test system is Rattus norvegicus. Kind of series: Antiosteoporotic activity in Sprague-Dawley rat model of OVX-induced bone loss assessed as protection against microarchitectural deterioration by measuring trabecular bone pattern factor at 100 ug/kg, sc administered 5 days/week for 12 weeks by microcomputed tomographic analysis (reference value: 10.81 +/- 0.68 /millimeter). Format: functional. In outline: as §2

For series [14], the system named is Rattus norvegicus. Kind of series: Antiosteoporotic activity in Sprague-Dawley rat model of OVX-induced bone loss assessed as protection against microarchitectural deterioration by measuring structural model index at 100 ug/kg, sc administered 5 days/week for 12 weeks by microcomputed tomographic analysis (reference value: 2.07 +/- 0.06). Format: functional.

The test system of series [15] is Rattus norvegicus. Put plainly: Antiosteoporotic activity in Sprague-Dawley rat model of OVX-induced bone loss assessed as mineral apposition rate at 100 ug/kg, sc administered 5 days/week for 12 weeks by microcomputed tomographic analysis (reference value: 0.169 +/- 0.004 umeter/day). Format: functional. In outline:
(§3)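 Female Sprague-Dawley rats, 10-12 weeks old, ten per group, were ovariectomized and left 12 weeks for osteopenia. They were then dosed once daily by oral gavage for 12 weeks in 1% gum acacia vehicle. The estradiol arm received 100 µg·kg⁻¹ subcutaneously five days a week. Tetracycline and calcein were given intraperitoneally at 20 mg·kg⁻¹ each. Femur cross-sections (50 µm) were imaged by fluorescence microscopy for MAR and BFR.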

For series [16], the system named is Rattus norvegicus. Put plainly: Antiosteoporotic activity in Sprague-Dawley rat model of OVX-induced bone loss assessed as bone formation rate at 100 ug/kg, sc administered 5 days/week for 12 weeks by microcomputed tomographic analysis (reference value: 0.171 +/- 0.005 um3/um2/day). It counts as functional. In outline: as §3
The test system of series [17] is Rattus norvegicus. Kind of series: Antiosteoporotic activity in Sprague-Dawley rat model of OVX-induced bone loss assessed as increase in femoral bone strength by measuring energy at 100 ug/kg, sc administered 5 days/week for 12 weeks by 3 point bending test (reference value: 46.27 +/- 4.36 mJ). Format: functional.
Series [18] deals with Rattus norvegicus. Kind of series: Antiosteoporotic activity in Sprague-Dawley rat model of OVX-induced bone loss assessed as increase in femoral bone strength by measuring stiffness at 100 ug/kg, sc administered 5 days/week for 12 weeks by 3 point bending test (reference value: 122.07 +/- 12.18 N/mm). It counts as functional.
Series [19] relates to Rattus norvegicus. Put plainly: Antiosteoporotic activity in Sprague-Dawley rat model of OVX-induced bone loss assessed as decrease in serum CTX level at 100 ug/kg, sc administered 5 days/week for 12 weeks by ELISA. It counts as functional, organism-based. The method in brief:
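Ovariectomy model as above: 12 weeks of osteopenia, then 12 weeks of daily gavage or subcutaneous estradiol. Serum was separated at autopsy, and CTX and PINP were measured by ELISA kits.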

Series [20] can be described thus: Toxicity in Sprague-Dawley rat model of OVX-induced bone loss assessed as uterine weight at 100 ug/kg, sc for 12 weeks (reference value: 0.12 +/- 0.02 g). Format: organism-based. The conditions noted are these: in vivo, 0.1 mg/kg, 2016 h.
Series [21] is described as follows: Toxicity in Sprague-Dawley rat model of OVX-induced bone loss assessed as total uterine area at 100 ug/kg, sc for 12 weeks (reference value: 0.11 +/- 0.003 mm2). It counts as organism-based. The conditions noted are these: in vivo, 0.1 mg/kg, 2016 h.
A short description of series [22]: Toxicity in Sprague-Dawley rat model of OVX-induced bone loss assessed as luminal area at 100 ug/kg, sc for 12 weeks (reference value: 0.01 +/- 0.0004 mm2). Format: organism-based. The note with it: in vivo, 0.1 mg/kg, 2016 h.
Series [23] can be described thus: Toxicity in Sprague-Dawley rat model of OVX-induced bone loss assessed as luminal epithelial height at 100 ug/kg, sc for 12 weeks (reference value: 27.29 +/- 0.96 umeter). It counts as organism-based. The note with it: in vivo, 0.1 mg/kg, 2016 h.
The nature of series [24]: Induction of osteoblast differentiation in Sprague-Dawley rat calvarial osteoblasts assessed as alkaline phosphatase activity after 48 hrs using PNPP as substrate by spectrophotometric method. It counts as functional, cell-based. The note with it: Rattus norvegicus, Sprague-Dawley, Calvarial osteoblast, 48 h; read-out: EC50. The method in brief:
(§4)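 Calvarial osteoblasts at 2 × 10³ cells/well. Treated 48 h with varied concentrations in differentiation medium (5% charcoal-treated FBS, 10 mM β-glycerophosphate, 50 µg·mL⁻¹ ascorbic acid). Total ALP read with PNPP substrate at 405 nm. Cell-free wells check for compound interference with substrate or absorbance.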

The nature of series [25]: Induction of osteoblast differentiation in Sprague-Dawley rat calvarial osteoblasts assessed as alkaline phosphatase activity at 1 nM after 48 hrs using PNPP as substrate by spectrophotometric method relative to control. Format: functional. The method in brief: as §4
A short description of series [26]: Induction of osteoblast differentiation in Sprague-Dawley rat calvarial osteoblasts assessed as alkaline phosphatase activity at 10 pM after 48 hrs using PNPP as substrate by spectrophotometric method relative to control. It counts as functional. In outline:
as §4

These results are taken from ChEMBL document CHEMBL4325822, “Discovery of a tetrazolyl β-carboline with in vitro and in vivo osteoprotective activity under estrogen-deficient conditions” (Medchemcomm, 2018).

The source made the active and inactive calls. The calls are words filed in the database; no cut-off is given here.

In the case of `C[C@]12CC[C@@H]3c4ccc(O)cc4CC[C@H]3[C@@H]1CC[C@@H]2O` [ESTRADIOL], the Ratio in series [1] was 1.45; in series [2], 0.81; in [3], 1.41; in [4], 1.26; in [5], 0.66; in [6], 1.45. Further, the results for the Ratio (in series [7]; in series [8]; in the series with Rattus norvegicus [10]) were 0.9, 0.65 and 11.09%, respectively. For the same compound, the inhibition result in [9] was “Active”. Moreover, the Activity in the series with Rattus norvegicus [11] was 1.55 /millimeter; in the series on Rattus norvegicus [12], 0.68 mm; in the series on Rattus norvegicus [13], 5.99 /millimeter; in the series on Rattus norvegicus [15] it was 1.06 micrometer/day; with Rattus norvegicus [16] it was 1.04 um3/um2/day; in the series with Rattus norvegicus [17], 62.77 mJ. For the same compound, the Activity in the series on Rattus norvegicus [18] is recorded as 171.75 N/mm; in series [20] it was 0.45 g; in series [21], 0.87 mm2; in [22] it was 0.054 mm2; in series [23] it was 17.8 um. For the same compound, the Activity_index in the series with Rattus norvegicus [14] was 1.6. Moreover, in the series on Rattus norvegicus [19], the outcome was inactive.

Consider `COC(=O)c1cc2c([nH]c3ccccc32)c(C=O)n1`, for which, in series [24], the EC50 worked out at 0.545 µM. Also, the Emax at 0.001 µM in series [25] worked out at 24%.

`COC(=O)c1cc2c([nH]c3ccccc32)c(C(c2nnnn2C2CCCCC2)N2CCN(C)CC2)n1` (configuration not stated): in series [24], the EC50 came out at 0.53 µM. The Emax at 10 pM in series [26] was 30%.
